We go through 26 compounds from ChEMBL document CHEMBL1124993, “2-Phenyl-2-(1-hydroxycycloalkyl)ethylamine derivatives: synthesis and antidepressant activity” (J Med Chem, 1990).

The term IC50 denotes the concentration at which inhibition is half-maximal.

Assay [1] concerns the target Norepinephrine transporter (Rattus norvegicus, UniProt Q9WTR4). The experiment in a line: Inhibition of uptake of tritiated norepinephrine (NE) into rat brain synaptosomes. The class given is functional, subcellular.
Assay [2] has as its target Sodium-dependent serotonin transporter (Rattus norvegicus, UniProt P31652). Nature of the assay: Inhibition of uptake of [14C]-labelled serotonin (5-HT) into rat brain synaptosomes.
Assay [3] concerns Rattus norvegicus. The experiment in a line: In vivo noradrenergic responsiveness in the rat pineal gland at 10 mg/kg (ip) (single treatment); No significant effect. It is filed as functional, organism-based. Also noted: dose 10 mg/kg.
Assay [4] has as its system Rattus norvegicus. The experiment in a line: In vivo noradrenergic responsiveness in the rat pineal gland at 10 mg/kg (ip) (chronic treatment); No significant effect. The class given is functional, organism-based. Set-up: dose 10 mg/kg. The essentials: (§1)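 Male Sprague–Dawley rats kept in continuous light, dosed ip twice daily for 5 days (nine injections). 1 h after last dose, isoproterenol 2 μmol/kg in 0.1% ascorbic acid (controls: vehicle); pineal removed 2.5 min later, perchloric acid extract assayed for cAMP by 125I radioimmunoassay. Expressed as % change from control isoproterenol-stimulated pmol cAMP/pineal.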

In a further assay the test system is Mus musculus. The experiment in a line: In vivo antagonism of reserpine-induced hypothermia in the mice. It is filed as functional. Conditions: for minimal effective dose: Mus musculus, read-out: MED. The essentials:
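Male mice pretreated 18 h earlier with reserpine 5.0 mg/kg sc; compounds in 0.25% Tween 80 in water given ip or po at 1, 3, 10, 30, 100 mg/kg. Rectal temperature read at 1, 2, 3 h post-dose; MED for reversing hypothermia from two-way ANOVA with Dunnett's comparison to control.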

Assay [5] relates to Rattus norvegicus. Nature of the assay: (§2) In vivo antagonism of histamine-induced ACTH release in the rat at 10 mg/kg (ip). The class given is functional. The essentials: (§3)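 Male Sprague–Dawley rats (200–300 g) given compound in saline ip 1 h before saline or histamine (5 mg/kg ip); decapitated 10 min later, trunk blood serum assayed for ACTH by radioimmunoassay (pg/mL). Two-way ANOVA with Dunnett's and Student–Neuman–Keuls tests; value is % decrease of histamine-stimulated ACTH.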

For assay [6], the system named is Rattus norvegicus. Nature of the assay: (§4) In vivo noradrenergic responsiveness in the rat pineal gland at 10 mg/kg (ip) (chronic treatment). It is filed as functional. The essentials: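 Male Sprague–Dawley rats under continuous light, injected ip twice daily for 5 days (nine injections) with 10 or 30 mg/kg. 1 h after last dose, isoproterenol 2 μmol/kg in 0.1% ascorbic acid (or vehicle). Pineal removed 2.5 min later, perchloric acid extract, cAMP by 125I radioimmunoassay; % change versus isoproterenol-stimulated controls.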

For assay [7], the system named is Rattus norvegicus. The experiment in a line: In vivo noradrenergic responsiveness in the rat pineal gland at 10 mg/kg (ip) (single treatment). The class given is functional. The essentials: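 Male Sprague–Dawley rats kept in continuous light, given saline twice daily for 5 days, then a single 10 or 30 mg/kg ip dose on day 5. 1 h later, isoproterenol 2 μmol/kg in 0.1% ascorbic acid (or vehicle). Pineal removed 2.5 min after, perchloric acid extract, cAMP by radioimmunoassay; % change versus isoproterenol-stimulated controls.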

Assay [8] relates to Rattus norvegicus. The description is as §2. It is filed as functional. The essentials: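 Male Sprague–Dawley rats (200–300 g), 10 mg/kg in saline ip, 1 h before saline or histamine (5 mg/kg ip). Decapitated 10 min later; trunk-blood serum frozen at -60 °C, ACTH measured by radioimmunoassay (pg/mL). Two-way ANOVA with Dunnett's and Student–Neuman–Keuls tests; expressed as % decrease.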
The source holds these as a separate data set.

Assay [9] concerns Rattus norvegicus. The description is as §4. The class given is functional. The essentials:
as §1
The source holds these as a separate data set.

Assay [10] deals with T1, Adrenergic receptor beta (Rattus norvegicus) (UniProt P18090+P10608+P26255).
Assay [11] concerns the target T1, Adrenergic receptor beta (Rattus norvegicus). This is another data set of the same source.
Assay [12] addresses T2, Serotonin 2 (5-HT2) receptor (Rattus norvegicus) (UniProt P30994+P08909+P14842).
The target in assay [13] is T2, Serotonin 2 (5-HT2) receptor (Rattus norvegicus). The source holds these as a separate data set.
For assay [14], the system named is Rattus norvegicus. The experiment in a line: In vivo antagonism of histamine-induced ACTH release in the rodents at 10 mg/kg (ip); No significant effect. Also noted: dose 10 mg/kg. The class given is functional, organism-based. The essentials: as §3

SMILES strings stand for the structures. Activity calls are given as the source filed them. The rule behind the calls is not given here.

Sodium-dependent serotonin transporter, sequence (P31652 whole entry): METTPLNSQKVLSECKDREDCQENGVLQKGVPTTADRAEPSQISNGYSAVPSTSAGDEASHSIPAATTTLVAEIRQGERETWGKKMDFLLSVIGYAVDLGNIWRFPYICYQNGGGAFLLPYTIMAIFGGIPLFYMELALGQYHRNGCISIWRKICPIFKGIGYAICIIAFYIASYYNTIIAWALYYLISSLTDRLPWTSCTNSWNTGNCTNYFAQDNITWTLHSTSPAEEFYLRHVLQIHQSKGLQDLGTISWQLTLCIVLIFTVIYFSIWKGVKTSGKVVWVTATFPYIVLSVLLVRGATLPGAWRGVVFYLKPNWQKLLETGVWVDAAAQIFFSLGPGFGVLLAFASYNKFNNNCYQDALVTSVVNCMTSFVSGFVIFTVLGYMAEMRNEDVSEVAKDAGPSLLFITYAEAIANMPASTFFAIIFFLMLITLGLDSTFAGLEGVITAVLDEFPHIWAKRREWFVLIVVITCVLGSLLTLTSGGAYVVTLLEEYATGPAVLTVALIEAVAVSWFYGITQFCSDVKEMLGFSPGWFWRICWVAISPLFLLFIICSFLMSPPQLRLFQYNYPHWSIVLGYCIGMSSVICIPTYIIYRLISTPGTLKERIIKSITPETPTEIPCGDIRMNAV
Norepinephrine transporter, sequence (Q9WTR4 whole entry): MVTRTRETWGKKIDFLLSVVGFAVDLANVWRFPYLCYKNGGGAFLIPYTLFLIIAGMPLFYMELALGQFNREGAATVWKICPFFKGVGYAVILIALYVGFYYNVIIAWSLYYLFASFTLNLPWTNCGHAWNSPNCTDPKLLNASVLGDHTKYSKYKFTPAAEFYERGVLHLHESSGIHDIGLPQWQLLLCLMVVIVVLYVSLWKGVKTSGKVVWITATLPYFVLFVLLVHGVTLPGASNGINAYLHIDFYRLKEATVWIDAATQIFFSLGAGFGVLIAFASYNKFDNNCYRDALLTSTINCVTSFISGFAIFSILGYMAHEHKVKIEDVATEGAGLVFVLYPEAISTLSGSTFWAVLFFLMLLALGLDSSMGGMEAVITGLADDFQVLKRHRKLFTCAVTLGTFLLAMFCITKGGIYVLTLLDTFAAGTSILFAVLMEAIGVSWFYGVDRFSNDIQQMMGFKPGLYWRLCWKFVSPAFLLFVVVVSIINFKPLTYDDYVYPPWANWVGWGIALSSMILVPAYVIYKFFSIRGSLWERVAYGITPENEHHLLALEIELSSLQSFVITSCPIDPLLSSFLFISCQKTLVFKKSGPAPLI
T2 sequence (P08909 whole entry, looked up): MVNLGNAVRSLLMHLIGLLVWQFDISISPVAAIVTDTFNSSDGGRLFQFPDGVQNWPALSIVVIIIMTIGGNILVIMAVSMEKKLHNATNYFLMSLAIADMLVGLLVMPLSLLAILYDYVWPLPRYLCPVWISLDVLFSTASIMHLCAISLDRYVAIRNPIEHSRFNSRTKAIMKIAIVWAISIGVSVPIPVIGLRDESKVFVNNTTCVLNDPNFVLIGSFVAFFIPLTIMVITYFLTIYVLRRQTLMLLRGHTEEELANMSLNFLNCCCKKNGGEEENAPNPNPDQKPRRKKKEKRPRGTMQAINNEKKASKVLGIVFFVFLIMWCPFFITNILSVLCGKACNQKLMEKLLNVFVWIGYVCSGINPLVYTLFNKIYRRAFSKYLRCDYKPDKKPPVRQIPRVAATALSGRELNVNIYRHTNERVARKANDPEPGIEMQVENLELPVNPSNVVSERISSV
T2 sequence (P14842 whole entry, looked up): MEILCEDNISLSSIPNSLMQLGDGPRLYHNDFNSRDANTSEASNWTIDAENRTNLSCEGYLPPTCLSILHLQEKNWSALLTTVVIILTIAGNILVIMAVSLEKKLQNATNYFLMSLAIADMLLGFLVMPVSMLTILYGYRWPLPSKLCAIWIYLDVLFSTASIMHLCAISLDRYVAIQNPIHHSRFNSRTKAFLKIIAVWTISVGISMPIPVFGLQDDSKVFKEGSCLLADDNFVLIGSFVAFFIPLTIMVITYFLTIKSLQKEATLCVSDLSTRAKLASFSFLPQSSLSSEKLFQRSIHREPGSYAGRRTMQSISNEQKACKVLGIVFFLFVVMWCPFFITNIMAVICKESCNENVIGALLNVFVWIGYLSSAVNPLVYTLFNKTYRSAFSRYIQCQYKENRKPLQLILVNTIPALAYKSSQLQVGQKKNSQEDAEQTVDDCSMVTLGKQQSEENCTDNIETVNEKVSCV
T2 sequence (P30994 whole entry, looked up): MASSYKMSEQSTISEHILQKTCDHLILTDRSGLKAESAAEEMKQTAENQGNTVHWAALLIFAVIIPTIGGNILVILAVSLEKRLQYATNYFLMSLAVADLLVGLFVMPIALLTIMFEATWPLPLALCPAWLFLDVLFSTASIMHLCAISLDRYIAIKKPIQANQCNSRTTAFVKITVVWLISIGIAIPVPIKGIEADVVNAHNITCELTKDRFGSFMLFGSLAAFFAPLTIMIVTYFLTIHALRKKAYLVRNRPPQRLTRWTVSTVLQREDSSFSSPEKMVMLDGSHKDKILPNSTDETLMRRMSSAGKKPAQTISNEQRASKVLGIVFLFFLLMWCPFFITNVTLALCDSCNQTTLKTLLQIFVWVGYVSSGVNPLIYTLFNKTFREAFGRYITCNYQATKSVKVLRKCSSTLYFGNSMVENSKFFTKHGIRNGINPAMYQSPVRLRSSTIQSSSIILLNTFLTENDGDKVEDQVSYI

As for `COc1ccc(C(CN(C)C)C2(O)CCCCCC2)cc1` (centres undefined), the IC50 in assay [1] was 2.07 µM; in [2], 0.24 µM.
As for `CN(C)CC(c1ccc(Br)cc1)C1(O)CCCCC1` (centres undefined), the IC50 in [1] was determined as 0.21 µM; in assay [2], 0.11 µM. Also, the Change entry in the assay with Rattus norvegicus [3] and in the assay on Rattus norvegicus [4] was “inactive” in each case. In addition, the minimal effective dose with Mus musculus was found to be 1 mg/kg. Besides, the Decrease in the assay with Rattus norvegicus [5] worked out at 43%.
Consider `COc1ccc(C(CN(C)C)C2(O)CCCCC2)cc1` (single isomer, unassigned; (-)) [VENLAFAXINE], for which the Change is on record as -51% in the assay on Rattus norvegicus [6] and -53% with Rattus norvegicus [7]. The compound further returned an MED with Mus musculus of 3 mg/kg. The compound also yielded a Decrease in the assay with Rattus norvegicus [8] (10 mg/kg) of 37%.
For the compound `CN(C)CC(c1ccccc1)C1(O)CCCCC1` (centres undefined), the IC50 in assay [1] came out at 1.9 µM.
For `CNCCCN1c2ccccc2CCc2ccccc21` [DESIPRAMINE], the Change result with Rattus norvegicus [3] was “inactive”. Besides, the minimal effective dose in the assay on Mus musculus is 0.4 mg/kg. The compound further had a Decrease in the assay with Rattus norvegicus [5] of 52%. In addition, the Change in the assay with Rattus norvegicus [9] is -81%.
With `Cc1ccc(C(CN(C)C)C2(O)CCCCC2)cc1` (centres undefined), the IC50 in assay [1] is 0.53 µM; in assay [2], 1.54 µM.
As for `CN(C)CC(c1cccc(Br)c1)C1(O)CCCCC1` (centres undefined), the IC50 in assay [1] was 0.11 µM; in assay [2] it was 0.23 µM. In addition, the Change entry with Rattus norvegicus [3] and in the assay with Rattus norvegicus [4] was “inactive” each time. For the same compound, the minimal effective dose in the assay with Mus musculus came to 1 mg/kg. Further, in the assay with Rattus norvegicus [8], the Decrease was 67%.
With `COc1ccc(C(CN(C)C)C2(O)CCCCC2)cc1` (single isomer, unassigned; (+)), the Change result in the assay with Rattus norvegicus [3] and in the assay with Rattus norvegicus [4] was “inactive” throughout.
`CN(C)CC(c1ccc(C(F)(F)F)cc1)C1(O)CCCCC1` (centres undefined): the IC50 was 2.8 µM in assay [1] and 0.4 µM in [2].
The corresponding values for `CN(C)CC(c1cccc(C(F)(F)F)c1)C1(O)CCCCC1` (centres undefined) are 0.36 µM and 1.44 µM.
In the assay on Mus musculus, `COc1ccc(C(CN(C)C)C2(O)CCCCC2)cc1` (single isomer, unassigned; (+)) [VENLAFAXINE] came in with an MED of 30 mg/kg. Also, the Decrease with Rattus norvegicus [8] (10 mg/kg) is reported as 54%.
On to `COc1ccc(C(CN(C)C)C2(O)CCCCC2)cc1OC` (centres undefined), for which the IC50 was found to be 1.38 µM in assay [1] and 0.13 µM in [2].
Consider `CN(C)CC(c1ccc(C(F)(F)F)cc1)C1(O)CCCCCC1` (centres undefined), for which the IC50 is 2.4 µM in [1] and 0.5 µM in assay [2].
`COc1ccc(C(CN(C)C)C2(O)CCCCC2)cc1` (stereo in doubt; 4): the Binding activity in [10] was 35 fM/mg; in [11] it was 61.8 fM/mg; in [12] it was 251 fM/mg; in assay [13], 77.8 fM/mg.
In the case of `COc1ccc(C(CN(C)C)C2(O)CCCC2)cc1` (centres undefined), the IC50 in assay [1] was found to be 5.8 µM; in assay [2], 0.4 µM.
Consider `CN(C)CC(c1ccc(Cl)cc1)C1(O)CCCCC1` (centres undefined), for which the results for the IC50 in assay [1] and in [2] were 0.3 µM and 0.18 µM, respectively.
As for `CN(C)CC(c1cccc(Cl)c1)C1(O)CCCCC1` (centres undefined), the Change entry in the assay with Rattus norvegicus [3], with Rattus norvegicus [4] and in the assay with Rattus norvegicus [14] was “inactive” in each case. For the same compound, the minimal effective dose in the assay on Mus musculus was determined as 1 mg/kg.
As to `COc1ccc(C(CN(C)C)C2(O)CCCCC2)cc1` (stereo in doubt; 4) [VENLAFAXINE], the Change in the assay with Rattus norvegicus [7] is -51%; in the assay with Rattus norvegicus [9] it was -43%. In addition, the MED in the assay with Mus musculus stood at 10 mg/kg. Further, the Decrease in the assay with Rattus norvegicus [5] is 26%.
With `CNCC(c1ccc(OC)cc1)C1(O)CCCCC1` (centres undefined) [N-DESMETHYLVENLAFAXINE CHLORIDE], the values for the IC50 in assay [1] and in [2] were 4.7 µM and 1.6 µM, respectively.
On to `CN(C)CC(c1ccc(Cl)c(Cl)c1)C1(O)CCCCC1` (centres undefined), for which, in [1], the 50% inhibitory concentration (IC50) was determined as 0.07 µM. The Change with Rattus norvegicus [7] is -51%; in the assay on Rattus norvegicus [9], -74%. In the assay on Mus musculus, the minimal effective dose amounted to 3 mg/kg. The same compound came in with a Decrease with Rattus norvegicus [5] of 55%.
In the case of `CN(C)CC(c1ccc(C(F)(F)F)cc1)C1(O)CCCC1` (centres undefined), the IC50 in assay [1] turned out to be 10.4 µM; in assay [2], 0.49 µM.
Consider `COc1cccc(C(CN(C)C)C2(O)CCCCC2)c1` (centres undefined), for which the IC50 in assay [1] was found to be 0.62 µM; in [2], 0.19 µM. In addition, the Change with Rattus norvegicus [7] was -79%; with Rattus norvegicus [9], -81%. Besides, the minimal effective dose in the assay with Mus musculus stood at 3 mg/kg. The compound further registered a Decrease in the assay with Rattus norvegicus [5] of 52%.
`CN(C)CC(c1ccc(Br)cc1)C1(O)CCC1` (centres undefined): the IC50 in assay [1] was found to be 0.89 µM; in assay [2], 0.58 µM.
Compound `CN(C)CC(c1ccc(O)cc1)C1(O)CCCCC1` (centres undefined) [DESVENLAFAXINE] displayed an IC50 in assay [1] of 1.16 µM.
Take `COc1ccc(C(CN(C)C)C2(O)CCCCC2)cc1Br` (centres undefined): the values for the half-maximal inhibitory concentration (IC50) in assay [1] and in assay [2] were 0.14 µM and 0.2 µM, respectively. Also, the results for the Change with Rattus norvegicus [7] and in the assay with Rattus norvegicus [9] were -65% and -82%, respectively. Moreover, the minimal effective dose in the assay on Mus musculus was 1 mg/kg. In addition, the Decrease in the assay on Rattus norvegicus [5] is 34%.
On to `COc1cccc(C(CN(C)C)C2(O)CCCC2)c1` (centres undefined), for which the half-maximal inhibitory concentration (IC50) in assay [1] is > 10 µM; in assay [2], 0.68 µM.
